PERK inh: inhibitors of human PERK kinase; inhibition, % at 5.6 µM; AID 1416; CHO PERK-DD fusion, SEAP luminescence translation reporter; 220,000 tested, 0.17% active;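 active = inhibition above the mean inhibition of all tested compounds plus 3 SD, set separately per screening campaign, cut at about 2.9% in these data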;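 note: PERK kinase domain activated by AP20187 dimerizer at 100 nM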
Hck-Nef inh: human Hck-Nef kinase inhibition. P08631. Recombinant Hck-YEEI plus Nef, Z-Lyte FRET kinase assay. inhibition, % at 20 µM. 220,000 tested, 0.68% active. AID 463187;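 active = Hck-Nef kinase inhibition above about 50%, limit read from the data; inactive = inhibition below that limit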
Target sequence (P08631 whole entry, looked up): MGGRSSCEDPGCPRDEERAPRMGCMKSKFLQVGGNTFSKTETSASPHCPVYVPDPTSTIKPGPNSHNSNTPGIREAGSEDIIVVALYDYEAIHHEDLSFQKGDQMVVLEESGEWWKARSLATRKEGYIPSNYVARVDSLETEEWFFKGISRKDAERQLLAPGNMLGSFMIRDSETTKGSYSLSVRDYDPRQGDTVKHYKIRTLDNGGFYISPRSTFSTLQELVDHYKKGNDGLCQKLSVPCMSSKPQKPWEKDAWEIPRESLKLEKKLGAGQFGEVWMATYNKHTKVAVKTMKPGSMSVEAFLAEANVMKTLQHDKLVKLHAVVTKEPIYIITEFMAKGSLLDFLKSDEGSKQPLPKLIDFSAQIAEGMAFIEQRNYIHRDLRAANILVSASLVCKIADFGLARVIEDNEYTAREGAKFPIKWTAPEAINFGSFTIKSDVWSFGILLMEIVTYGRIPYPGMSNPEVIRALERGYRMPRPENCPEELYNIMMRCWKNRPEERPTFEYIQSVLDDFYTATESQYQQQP
eIF4E-4G inh: blocks eIF4E binding to eIF4G; TR-FRET eIF4E-eIF4GI(517-606) binding, 2 h; inhibition, % at 21.7 µM; 220,000 tested, 0.37% active;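 active = inhibition above about 30%, limit read from the data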
p97 ATPase inh: inhibitors of human p97 ATPase; P55072; recombinant p97 ATPase, Kinase-Glo ATP luminescence, 3 h; inhibition, % at 8 µM; 220,000 tested, 0.42% active; AID 1481; in the data active = inhibition above about 15%
14-3-3 Bad PPI: disrupts binding of bovine 14-3-3 zeta to phospho-Bad peptide; P63103; TR-FRET 14-3-3zeta/Dy647-pBad peptide displacement, 1 h; inhibition, % at 21.7 µM; 220,000 tested, 0.71% active; AID 781;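 active = inhibition above about 70%, limit read from the data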
Target sequence (P63103 whole entry, looked up): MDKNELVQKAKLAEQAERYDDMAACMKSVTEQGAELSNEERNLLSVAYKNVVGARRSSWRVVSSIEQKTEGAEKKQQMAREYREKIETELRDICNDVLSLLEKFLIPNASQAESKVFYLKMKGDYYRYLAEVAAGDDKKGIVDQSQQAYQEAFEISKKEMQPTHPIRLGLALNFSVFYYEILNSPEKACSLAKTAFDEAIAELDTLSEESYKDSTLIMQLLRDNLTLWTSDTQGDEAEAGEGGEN
Calb biofilm kill: mixture kills Candida albicans biofilm cells; 120,000 tested, 0.02% active; inhibition, % at 7.6 µM; C. albicans biofilm persisters + clotrimazole, fluorescence viability; primary screen in compound mixtures of four per well; AID 1242;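 active = inhibition above 30.3% in the primary screen of four-compound pools, then above 30% when the compound was retested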;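 note: compounds exposed to preformed 24 h biofilms for 48 h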
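System: C. albicans CAF4-2 wild-type biofilms; Medium: RPMI/MOPS medium, pH 7.0; Reagent: Clotrimazole, 50 µg/mL; Times: biofilm formation 24 h, compound exposure 48 h, 37 °C; Detection: 2-h Alamar Blue fluorescence, 535/590 nm excitation/emission; Evaluation: percent inhibition of biofilm viability.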
Large screens that a line does not name were inactive; [ ] = another dose, or the depositor's remark. Only some compounds are listed: those with a hit (about 2.2% of all), similar ones and a draw of the others.

CC1=CC2=NC(=O)CC(C)(C(=O)N(CC(=O)NC3CCCC3)c3cc(C)cc(C)c3)N2C=C1 (stereo not drawn)	eIF4E-4G inh 35
CN(Cc1ccccc1)CC(O)COc1ccc(CNCCc2ccncc2)cc1 (stereo not drawn)	14-3-3 Bad PPI 86.2
C=CCNCCCCOc1c(Cl)cc(C)cc1Br	none (no result: Calb biofilm kill)
CCn1cc(S(=O)(=O)Nc2ccc3c(c2)OCCO3)cn1	none
CCN(CC)C(=O)c1sc(NC(=O)c2ccc(C)c([N+](=O)[O-])c2)c(C#N)c1C	none (no result: Calb biofilm kill)
N#C/C(=C\c1ccc(-c2ccc([N+](=O)[O-])cc2)o1)C(=O)Nc1nc(-c2cccs2)cs1	Hck-Nef inh 67, eIF4E-4G inh 31
O=C(c1ccco1)N1CCN(c2ccc([N+](=O)[O-])c(N3CCOCC3)c2)CC1	none
Cc1ccc(S(=O)(=O)Nc2cccc(Cl)c2)cc1NC(=O)c1cccnc1	none
O=C1OCC/C1=C\OCCCO/C=C1\CCOC1=O	eIF4E-4G inh 86
Cc1nnc(NC(=O)CSc2ccc(-c3ccccn3)nn2)s1	none
CCOCCCn1c(=NC(C)=O)c(C#N)cc2c(=O)n3ccccc3nc21	Hck-Nef inh 95.9
COc1cc(/C=C2\SC(=O)N(CCN)C2=O)ccc1OS(=O)(=O)c1cc(C)ccc1C	14-3-3 Bad PPI 84
C#CCOCCOCCOCCNc1nc(N2CCN(C(=O)Cn3cc(CCO)nn3)CC2)nc(N2CCN(C(=O)[C@H]([C@@H](C)O)n3cc(CCCCN)nn3)CC2)n1	none
O=C(Nc1sc2c(c1C(=O)c1ccc(Cl)cc1)CCCC2)c1cccnc1	14-3-3 Bad PPI 71 (no result: Calb biofilm kill)
CCN(CC)CCC(C)OC(=O)c1ccc(O)cc1O (stereo not drawn)	none
CCCC(=O)Nc1ccc(Cl)c(NC(=O)c2cccnc2)c1	none (no result: Calb biofilm kill)
CC1CCCN(CCOCCOc2ccc(Cl)cc2Br)C1 (stereo not drawn)	14-3-3 Bad PPI 71.5 (no result: Calb biofilm kill)
CC(C)Oc1cc2oc(=O)c3c(c2cc1Cl)CCC3	none (no result: Calb biofilm kill)
C#CCOCCOCCOCCNc1nc(N2CCN(C(=O)Cn3cc(CCCN=C(N)N)nn3)CC2)nc(N2CCN(C(=O)[C@H](C(C)C)n3cc(CCO)nn3)CC2)n1	none
C=CCN(c1ccccc1)S(=O)(=O)c1cccc(C(=O)O)c1	PERK inh 3.4, 14-3-3 Bad PPI 70.1 (no result: Calb biofilm kill)
Cc1c(N)c(C(C)(C)C)cc(C(C)(C)C)c1[N+](=O)[O-]	none
O=C(Oc1cc2oc(=O)c3c(c2cc1Cl)CCCC3)c1ccco1	Hck-Nef inh 83 (not shown: Calb biofilm kill)
O=C(/C=C/c1ccco1)c1ccccc1O	eIF4E-4G inh 82.0
COCCNC(=O)c1onc(CSc2ccc(F)c(F)c2)c1C(=O)O	14-3-3 Bad PPI 77 (no result: Calb biofilm kill)
c1ccc2c(c1)OCc1cn[nH]c1-2	eIF4E-4G inh 50.7
COc1ccc2no[n+]([O-])c2c1	none
OCC1(CCc2ccccc2)CCN(Cc2cccn2-c2cccnc2)CC1	none
COC(=O)C1=C(C)NC2=C(C(=O)CCC2)C1c1ccc(-c2ccsc2C(=O)OC)o1 (stereo not drawn)	none
COc1ccc(C(=O)Nc2ccc3cn[nH]c3c2)c(OC)c1	none
CN(C)S(=O)(=O)Nc1ccccn1	eIF4E-4G inh 55
CC(O)CNc1nc2ccccc2n1CC(=O)N1CCN(Cc2ccccc2)CC1 (stereo not drawn)	none
CCOCCCn1c(=NC(C)=O)c(C(=O)OCC)cc2c(=O)n3ccccc3nc21	Hck-Nef inh 118.7 (not shown: Calb biofilm kill)
Cc1ccc(N)c2c1OCCC2=O	none
COc1ccc(CNC(=O)c2cc3c(=O)n4ccccc4nc3n(Cc3ccco3)c2=N)cc1	p97 ATPase inh 35 (no result: eIF4E-4G inh, 14-3-3 Bad PPI, Calb biofilm kill)
Cc1cc(=O)oc2cc(OC(=O)c3ccccc3)ccc12	none
CCn1nnc(NC(=O)COc2ccc([N+](=O)[O-])cc2)n1	PERK inh 3.0
CCCn1nc(C(=O)OCC(=O)Nc2cccc(OC)c2)c2ccccc2c1=O	none
O=S(=O)(Nc1ccncc1Cl)c1cc(Cl)ccc1Cl	none
O=C(COC(=O)c1ccc2ncsc2c1)NC(=O)c1ccccc1	none
O=C(N/N=C/c1ccc(-c2cccc([N+](=O)[O-])c2)o1)c1ccccc1O	none
CC(C(=O)O)n1nc2ccccc2n1 (stereo not drawn)	14-3-3 Bad PPI 71 (no result: Calb biofilm kill)
CCN(CC)S(=O)(=O)c1ccc(N/N=C(\C)c2ccc3c(c2)OCO3)c([N+](=O)[O-])c1	none
CNC(=S)NNS(=O)(=O)c1ccc(OC)cc1OC	none
Cc1ccc(Nc2nc(N)nc(CN3CCN(Cc4ccc5c(c4)OCO5)CC3)n2)cc1Cl	none (no result: Calb biofilm kill)
CCCC1=NN(c2ccc([N+](=O)[O-])cc2)C(=O)/C1=C\N(C)C	none
COc1ccc(CCNC(=S)N2CCC(Cc3ccccc3)CC2)cc1OC	none
CC(C)n1cnc2c(NCc3ccccc3)nc(NCc3ccccc3)nc21	none (no result: PERK inh, p97 ATPase inh)
CC12CC3(C)CC(C)(C1)CC(C(=O)NC(=S)N1CCCC1)(C2)C3	eIF4E-4G inh 32
O=C(CSc1cnc2ccccc2n1)c1ccc(F)cc1	none
CN(CCCOc1ccccc1Br)Cc1ccccc1	none
COc1ccc(OC)c(-n2c(N)c(C(=O)NCC3CCCO3)c3nc4ccccc4nc32)c1 (stereo not drawn)	none (no result: Calb biofilm kill)
Cc1cccc(COCCN2CCN(S(=O)(=O)c3ccccc3)CCC2=O)c1	none (no result: PERK inh, p97 ATPase inh)
CCC1=NN2C(=N)/C(=C\c3cccn3-c3ccc(Br)cc3)C(=O)N=C2S1	14-3-3 Bad PPI 79.4
Cc1cc(NCCN2CCCCC2)n2c(nc3ccccc32)c1C#N	none (no result: Calb biofilm kill)
O=C(c1ccccc1-n1cccn1)N1CCc2c([nH]c3ccccc23)C1c1ccccn1 (stereo not drawn)	none
O=c1cc(-c2ccc(Br)cc2)[nH][nH]1	PERK inh 2.9
Cc1ccc(Nc2nc(N)nc(CN3CCN(Cc4ccc5c(c4)OCO5)CC3)n2)cc1C	Calb biofilm kill 32.7
CCOc1nc(Nc2ccc(OC)c(Cl)c2)nc(N2CCN(c3ccc(OC)cc3)CC2)n1	none (no result: Calb biofilm kill)
CC(C)(C)c1ccccc1OCCCCCn1ccnc1	none
O=c1cnnc(N/N=C/c2cccs2)[nH]1	PERK inh 4.0
CN(C)CCCn1c(N)c(S(=O)(=O)c2ccccc2)c2nc3ccccc3nc21	Hck-Nef inh 85.0
COc1cc(/C=C2\SC(=O)N(c3ccc(Cl)cc3)C2=O)cc([N+](=O)[O-])c1O	Hck-Nef inh 75, eIF4E-4G inh 71, 14-3-3 Bad PPI 93
O=C(O)c1ccc(CS(=O)c2cccc(C(F)(F)F)c2)o1 (stereo not drawn)	PERK inh 3.7 (no result: Calb biofilm kill)
O=C(Oc1c(Br)cc(C(=S)N2CCOCC2)cc1Br)c1ccc(Cl)cc1	eIF4E-4G inh 49 (no result: Calb biofilm kill)
O=[N+]([O-])c1ccc(C(=Nc2cccc3ccccc23)N2CCOCC2)cc1	14-3-3 Bad PPI 97.1[fluorescence artefact?] (no result: Calb biofilm kill)
C#CCOCCOCCOCCNc1nc(N2CCN(C(=O)[C@H]([C@@H](C)O)n3cc(CCCCN)nn3)CC2)nc(N2CCN(C(=O)[C@H](C)n3cc(CCCN=C(N)N)nn3)CC2)n1	none
CCCn1c(=O)[nH]c(=O)c2c1nc(-c1ccc3c(c1)OCCO3)n2CCN1CCOCC1	14-3-3 Bad PPI 72.4 (no result: Calb biofilm kill)
O=S(=O)(Nc1ccc(-c2nc3cccnc3s2)cc1)c1ccccc1F	Hck-Nef inh active
CN(C)CC/C=C1/c2ccccc2COc2ccccc21	none (no result: Hck-Nef inh, Calb biofilm kill)
CC(C)(C)C(=O)NC(=S)N1CCCC1	none
Oc1ccc2ccccc2c1C=Nc1ccccc1-c1nc2ccccc2[nH]1	none (no result: Calb biofilm kill)

Compound activity from PubChem BioAssay.
